Assay outcomes as filed in PubChem BioAssay.
This is a sample that favours compounds with a hit; in the whole collection about 3.6% have one here.
RAM network inh: yeast RAM network inhibition; 1.8% of 190,000 active; AID 868; S. cerevisiae dse1pr::URA3 reporter, 5-FOA growth OD615, 2 d; analog-sensitive cbk1-as2 kinase mutant strain; inhibition, % at 50 µM;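 active = inhibition above a set limit, 3 SD over mean compound inhibition, cut at about 8.4% in these data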;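 note: 0% = DMSO-only wells with no growth and 100% = 10 µM 1-NA-PP1 full growth; inhibition rescues growth on 5-FOA so higher OD means more RAM inhibition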
BB579 growth dn: yeast BB579 growth reduction in restrictive medium; 0.51% of 140,000 active; AID 804; inhibition, % at 10 µM; S. cerevisiae BB579 growth, OD615, 48 h;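 active = inhibition above a set limit, 3 SD over the mean compound inhibition, cut at about 44% in these data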
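test system = yeast BB579 (DeaD) | buffer or medium = restrictive CSMM-D medium | doses = single compound dose of 10 µM, 0.25% DMSO final | times = 4 h preincubation and 48 h exposure at 30 °C | technique = culture absorbance at 615 nm | benchmarks = amphotericin B 10 µg/mL, positive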
Measles CPE: protection of cells from measles virus; protection (pct of control), % at 4 µM; Measles virus-infected cells, CPE protection, absorbance; 1.5% of 140,000 active; in the data active = protection mostly above about 24%, no sharp cut-off; inactive = mostly below about 26%
Yeast lifespan up: extends the lifespan of yeast | 0.68% of 130,000 active | inhibition of the nicotinamide effect, % at 10 µM | S. cerevisiae growth with nicotinamide, OD615; deaD strain in restrictive glucose medium;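 active = inhibition above a set limit, placed 3 SD over the median of all compounds, cut at about 26% in these data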;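 note: 0% = nicotinamide-treated wells and 100% = cells grown without nicotinamide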
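Buffer or medium: CSMM-D glucose medium, restrictive; test system: modified budding yeast, DeaD strain; compound: single dose 10 µM compound, 0.25% DMSO; schedule: culture preincubation 4 h, compound exposure 48 h, both 30 °C; detection: optical density (absorbance) at 615 nm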
RAM 5-FOA: RAM network inhibitors in efflux-deficient yeast; shares compounds with RAM network inh; S. cerevisiae efflux-deficient reporter strain, 5-FOA growth OD615, 2 days; max inhibition, %; 1,200 tested, under 10 active; AID 1305; call rule not given here;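 note: plate controls were vehicle for no effect and reference inhibitor for full effect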
* hit, by the source's call; · = not tested or not shown.

SMILES | RAM network inh | BB579 growth dn | Measles CPE | Yeast lifespan up | RAM 5-FOA
CN(C)S(=O)(=O)c1ccc(S(=O)(=O)N2CCN(CCC#N)CC2)cc1 | 0.6 | -20.4 | 15.1 | -8.4 | ·
Cc1ccc(OCCCOc2cccc3cccnc23)cc1C | -0.9 | 42.0 | 3.5 | -30.8 | ·
Cc1cc(C)c(S(=O)(=O)NCc2ccc3c(c2)cc(C)n3C)c(C)c1 | 13.7* | -42.8 | 14.7 | 9.2 | 2.3
Cc1ccccc1NC(=O)c1ccc(Cl)c(NC(=O)c2cccnc2)c1 | 0.0 | · | · | · | ·
COc1ccc(N(CC(=O)NCCSCc2ccco2)S(=O)(=O)c2ccc(C)cc2)cc1 | 14.8* | · | · | · | 2.0
CN(C)S(=O)(=O)c1cccc(NC(=O)CN2C(=O)NC(CCc3ccccc3)C2=O)c1 (configuration not stated) | 1.0 | · | · | · | ·
Cn1c(-c2ccc3c(c2)OCO3)cnc1NCc1cccc(O)c1 | 1.9 | · | · | · | ·
FC(F)Sc1ccc(NC(=S)NC(c2ccccc2)c2ccccc2)cc1 | 19.2* | · | · | · | 3.5
CCCOC(=O)c1ccc(Oc2c(-c3ccc(O)cc3O)n[nH]c2C)cc1 | 5.2 | -26.2 | 20.6 | -7.5 | ·
COC(=O)c1cc2c(ccn2-c2ccc(F)cc2)n1Cc1cccc(OC)c1 | 12.6* | -27.4 | 5.1 | 5.0 | 7.5
CSc1nc(C)cc(OCC(=O)N/N=C/c2ccccc2O)n1 | 1.9 | -47.5 | 13.4 | -2.8 | ·
Cc1nnc2n(c1=O)N=C(c1ccc(Cl)cc1)CS2 | 1.4 | -19.3 | 15.6 | -6.0 | ·
O=C(NC(=S)Nc1cccc(Cl)c1N1CCOCC1)c1cccs1 | 3.2 | · | · | · | ·
C#CCNC(=O)C1=C[C@@H](c2ccc(Br)cc2)C[C@@H](OCc2ccc(CO)cc2)O1 | 7.6 | · | · | · | ·
NC(=O)c1cc2cc([N+](=O)[O-])ccc2oc1=O | 0.0 | · | · | · | ·
O=C(Nn1c(SCc2cccc([N+](=O)[O-])c2)nc2ccccc2c1=O)c1ccccc1 | 4.7 | -50.4 | 7.1 | 6.0 | ·
Cc1ccc(NC2=NCC(=O)N2Cc2cccs2)cc1C | 1.9 | · | · | · | ·
COc1ccc(CNc2oc(COc3ccc(Cl)cc3)nc2C#N)cc1 | 12.8* | -46.0 | 40.9 | -8.8 | 2.8
Cc1c(C(=O)N2CCc3ccccc3C2)oc2ccc(S(=O)(=O)N3CC(C)CC(C)C3)cc12 (configuration not stated) | 11.7* | -40.9 | 6.8 | 4.7 | 9.8
O=C(COC(=O)COc1ccccc1Cc1ccccc1)Nc1cccnc1Cl | 5.1 | -35.5 | 26.6 | -2.6 | ·
C=CCn1c(SCC(=O)OC)nc2sc3c(c2c1=O)CCN(C)C3 | 2.9 | -34.2 | 3.4 | -20.3 | ·
O=C(CSc1nnc(-c2ccncc2)n1-c1ccccc1Cl)Nc1ccc(C(=O)O)cc1 | 11.6* | · | · | · | 2.7
Cc1ccccc1OCCNC(=O)c1ccccc1Sc1ccccc1C#N | 14.1* | -0.4 | 6.8 | -13.2 | 1.6
C=C(C)CNC(=S)Nc1nc2c(cc1C(=O)OCC)CCCC2 | 11.8* | -46.9 | 1.8 | 5.8 | 2.7
O=S(=O)(/N=C(/Nc1ccccc1)c1ccccc1O)c1ccccc1 | 3.3 | · | · | · | ·
SMILES | RAM network inh | BB579 growth dn | Measles CPE | Yeast lifespan up | RAM 5-FOA
COc1ccc(/C=C2\SC(=S)N(CC(=O)OCC(=O)Nc3ccc(C)cc3Cl)C2=O)cc1 | 12.5* | · | · | · | 9.4
CCOC(=O)CCCSc1nc(-c2ccc3c(c2)OCO3)cc(C(F)(F)F)c1C#N | 14.1* | -45.2 | 11.1 | 4.8 | 1.9
CCN=c1scc(-c2cccs2)n1/N=C/c1cc(OC)ccc1O | 12.2* | -43.2 | 17.3 | -2.2 | 1.8
CCOP(=O)(OCC)c1nc(-c2cccc3ccccc23)oc1NCc1ccccc1 | 5.7 | -27.4 | 1.3 | -5.3 | ·
CCC(C(=O)Nc1ccsc1C(=O)OC)c1ccccc1 (configuration not stated) | 17.1* | · | · | · | 2.9
COCCCN(CC(=O)O)S(=O)(=O)c1cccc(Cl)c1 | 1.3 | · | · | · | ·
O=C(c1c(F)c(F)c(F)c(F)c1F)N1CCN(c2cccc(C(F)(F)F)c2)CC1 | 5.5 | -30.2 | 8.5 | -3.9 | ·
Cc1ccc(-c2nn(C(C)(C)C)c3ncnc(NS(=O)(=O)c4ccc([N+](=O)[O-])cc4)c23)cc1 | 0.6 | · | · | · | ·
CCCOC(=O)c1ccc(Oc2c(-c3ccc(OCC)cc3O)n[nH]c2C)cc1 | 14.9* | -67.9 | 12.6 | -11.5 | 5.3
COc1ccc2o/c(=N/NC(=S)Nc3ccccc3)c(C(N)=O)cc2c1 | 3.1 | -20.6 | 13.9 | 1.4 | ·
